# ChEMBL document CHEMBL4513216, “Probing the Open Global Health Chemical Diversity Library for Multistage-Active Starting Points for Next-Generation Antimalarials” (ACS Infect Dis, 2020)
# Assay: Toxicity liver stage against HepG2, at 10uM
# Assay type: cell-based
# Parameters: test concentration 10 uM, cell line HepG2-A16-CD81EGFP
# Settings: human, HepG2-A16-CD81EGFP cells; read-out: INHIBITION
# Outline: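 Uninfected HepG2-A16-CD81EGFP cells, 3 × 10^3 per well, 1536-well, plated on prespotted compound at 10 μM final, parasite-free screening media added to match infected plates; puromycin 10 μM positive, DMSO 0.5% negative; run in parallel with 48 h PbLuc assay at 37 °C, 5% CO2; viability by CellTiter-Glo luminescence, normalized to controls.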
row,Compound,cytotoxicity at 10 µM
1,CN(C)c1ccc(-c2nnc([C@H]3CCN(C4CCCCC4)C3)o2)cc1,0.174%
2,CNC(=O)C(C)(C)N1CCC[C@H]1C(=O)NC(C)(C)C,-2.63%
3,COc1ccc(-c2noc([C@@H]3C[C@H](NC(=O)NC(C)C)CN3C)n2)cc1,-1.47%
4,CS(=O)(=O)c1ccc(CN2C[C@@H]3OCC(=O)N(CC(N)=O)[C@@H]3C2)cc1,2.67%
5,CCOC(=O)[C@@H]1[C@@H](c2ccccc2)CN2CCN(C(=O)C3CC3)C[C@H]12,-0.973%
6,O=C(O)CCNC(=O)N1CCc2c([nH]c3ccc(Cl)cc23)C1,11.9%
7,O=c1nc(SCc2cccnc2)c2c(n1CCO)CCCC2,8.97%
8,COCCN1C[C@@H]2CN(C(=O)CC3CC3)C[C@@H]2C1=O,7.8%
9,C[C@@H]1C[C@H]2CN(C(=O)C3=CCCC3)C[C@H]2O1,0.199%
10,O=C(NCCc1ccccn1)[C@@]12CCO[C@@H]1CCN(CC1CC1)C2,5.79%
11,CC(C)CNC(=O)[C@H]1CCS(=O)(=O)[C@@H]2CN(Cc3cccnc3)C[C@H]12,-2.36%
12,CCOCc1ncn2c1CN(C(=O)Nc1ccccc1CC)CC2,7.45%
13,CCOc1cccc(CNc2ccccc2C(F)(F)F)c1O,-4.17%
14,O=C(Nc1ccc(F)cc1F)Nc1c[nH]c(=O)[nH]c1=O,-3.55%
15,Cc1noc(C2CCC3(CCN(C(=O)c4c(C)noc4C)CC3)O2)n1 (centres undefined),-10.6%
16,O=C1CCCN1Cc1ncn2c1CN(C(=O)c1cccc(F)c1)CCC2,-12.1%
17,CCn1cc(CNC(=O)CC(C)C)cn1,4.18%
18,Cc1nc(N2CCN(C(=O)c3ccccn3)CC2)c2c(n1)c(C)nn2C,5.06%
19,N#CCC1CC(c2ccc(F)cc2)=NO1 (centres undefined),-2.37%
20,CCn1cc(CN(C)S(=O)(=O)c2cc(Cl)ccc2Cl)cn1,8.6%
21,O=C1CC(c2ccccc2)c2snc(C(=O)O)c2N1 (centres undefined),-5.02%
22,CC(C)c1cc(C(=O)NCCc2nc(-c3cccnc3)n[nH]2)[nH]n1,8.02%

row,Compound,cytotoxicity at 10 µM
1,Cc1ccccc1CC(=O)NCc1cnc(CC2CCN(C)CC2)cn1,-1.25%
2,OCc1cc(C2CCCN2c2ncccn2)n[nH]1 (centres undefined),8.32%
3,CC(C)NC(=O)[C@@H]1CN(C)C[C@]12COc1ccc(F)cc1C2=O,2.17%
4,COCC(=O)N1C[C@@H](O)[C@H](N2CCN(c3ccccc3)CC2)C1,2.7%
5,CN(C)C(=O)c1cn[nH]c1C1(C)CCN(c2ncccn2)CC1,5.88%
6,Cc1nn(C)cc1-c1cc(C(=O)NCC(C)(C)c2ccccc2F)n[nH]1,6.82%
7,CCCn1nccc1-c1cc(C2CCN(C(C)=O)CC2)ccn1,-1.68%
8,CC(=O)NC(=O)C1(CCCc2ccncc2)CCN1 (centres undefined),-24.5%
9,O=C(NC(Cc1ccsc1)c1nccs1)C1CC1 (centres undefined),-28.3%
10,Cc1ccc(S(=O)(=O)NC(=O)CCc2ccccc2)cc1N(C)C,-0.31%
11,CCn1nc2c(cc1=O)CN(CC1CCCCO1)CC2 (centres undefined),-2.94%
12,Cc1cc(C)n(CC(C)NC(=O)C(C)(C)c2ccccc2F)n1 (centres undefined),-2.58%
13,CCc1noc(C)c1C(=O)NCCCC(CC)(CC)C1OCCO1,-10.1%
14,NC(=O)CC1CCN(c2cncc(OCc3ccccc3)n2)CC1,8.84%
15,CN(C)c1nc(CNC(=O)Nc2cccc([S+](C)[O-])c2)cs1 (centres undefined),-5.27%
16,O=S(=O)(NC1CCN(CC(F)(F)F)C1)c1cc(F)cc(F)c1 (centres undefined),-5.18%
17,CC(C(=O)N1CCN(CCOc2ccccc2)CC1)n1cncn1 (centres undefined),-4.88%
18,Cc1n[nH]c(C)c1CNC(=O)NC1CCCCC1,1.91%
19,Cc1cn2c(CN(C)C(=O)c3cnc(N)c(Cl)c3)c(C)nc2s1,-8.46%
20,Cc1cccc(C(=O)NCc2ccc(OCCN(C)C)cc2)c1C,1.52%
21,Cc1nc(CCNc2ccc(-c3nc(C)c(C)c(=O)[nH]3)cn2)cs1,2.07%
22,COc1cc(Nc2c(C#N)c(=O)n(C)c(=O)n2C)cc(OC)c1,-3.65%

row,Compound,cytotoxicity at 10 µM
1,CCOCCCNC(=O)N(C)Cc1ccc(SC)c(OC)c1,-5.41%
2,COc1ncccc1NC(=O)NCC1CC1,-2.45%
3,COc1cccc(NC(=O)Cc2c(C)nc3c(c2C)c(=O)[nH]n3C)c1,5.05%
4,CCS(=O)(=O)c1ccc(N2CCC(N)CC2)cc1,-6.44%
5,O=C(O)c1ccc(S(=O)(=O)Nc2c(F)cccc2-n2cccn2)cc1,-8.8%
6,Cc1cc(C(=O)Nc2cnn(CC(=O)NC3CCCC3)c2)c(C)s1,3.07%
7,CCOc1cccc(COC(=O)c2ccc(F)cn2)n1,0.296%
8,CC(c1nc(C2CC2)no1)N(C)Cc1ccc2c(c1)OCCO2 (centres undefined),0.611%
9,Cc1ccsc1CN(C)C(=O)C1CCCN(C(N)=O)C1 (centres undefined),5.09%
10,CC(c1ccc(Br)cc1)N1CCCN(C(N)=O)CC1 (centres undefined),2.1%
11,O=C1COc2cccc(OCc3ccccn3)c2N1,2.2%
12,O=S(=O)(NCCc1c[nH]c2cc(F)ccc12)C1CCOC1 (centres undefined),8.57%
13,O=C(CN1CCCNC1=O)Nc1ccccc1C(=O)C1CCCC1,9.83%
14,O=C(CCn1ccccc1=O)Nc1ccc(F)c(Cl)c1,13.1%
15,CCCSCC(=O)Nc1ncn(CC(=O)NCc2ccccc2)n1,19.2%
16,Cc1cc(NC(=O)Cn2cc(C#N)c(=O)c3cc(Br)ccc32)no1,16.5%
17,O=C(NCCNC(=O)N1CCC(c2ccccc2)C1)C1CC1 (centres undefined),-3.08%
18,CCN(CC)C(CNS(=O)(=O)c1ccc(C(=O)NC)cc1)c1ccco1 (centres undefined),4.62%
19,O=C(C1CC=CC1)N1Cc2nccn2CC(CN2CCCC2)C1 (centres undefined),-86.5%
20,Cc1cccc(C(=O)N2CCc3c(COCC4CC4)cncc3C2)n1,-80.1%
21,CCO[C@@H]1CCN(C(=O)N(C)C)[C@@H]1Cc1cnn(C)c1,-73.4%
22,CNc1ccnc(N2CCC(c3nnc(CN4CCCC4)n3C)CC2)n1,0.715%

row,Compound,cytotoxicity at 10 µM
1,c1ccc(Cc2noc(CCNC3CCOC4(CCOCC4)C3)n2)cc1 (centres undefined),-0.872%
2,CS(=O)(=O)c1ncc(CN2CCN3CCCC3C2)n1CC1CCCCC1 (centres undefined),-4.9%
3,COc1ccc(F)cc1C(C(=O)O)N1CCCN(C2CCCC2)CC1 (centres undefined),-8.63%
4,O=C(c1cn(CC(=O)N2CCc3[nH]cnc3C2)c2ccccc12)C1CC1,10.2%
5,CN[C@@H](CO)C(=O)NCc1cc2n(n1)CCCN(C1CCCCC1)C2,-3.14%
6,CSCCCN1C[C@H](NC(=O)c2cnn(C)c2)[C@@H](C2CC2)C1,4.43%
7,CCN(CC)C1CCN(C(=O)c2cc(CC(C)C)nn2CC)C1 (centres undefined),-7.74%
8,CC(C)c1nccn1CCCNC(=O)c1ccc(-c2cncnc2)nc1,16.1%
9,Cc1nc(C2CCN(C(=O)c3cccnc3)CC2)c2sccn12,-5.35%
10,Cc1ccc(F)c(NS(=O)(=O)c2cc(C(=O)O)oc2C)c1,-3.52%
11,CC(C)CCC(C)NC(=O)CN1C=Nc2ccccc2S1(=O)=O (centres undefined),-1.64%
12,CC(Cn1cccn1)NCc1nc(-c2ccco2)no1 (centres undefined),-2.66%
13,NS(=O)(=O)c1ccc(C(=O)N2CCCC2c2ccccc2)o1 (centres undefined),-6.48%
14,COc1ccc(C(=O)N2CCCC2c2noc(C(C)C)n2)nn1 (centres undefined),-4.01%
15,CCn1ccnc1CN1CCN(CC(O)CN2CCOCC2)CC1 (centres undefined),-7.83%
16,COc1ccccc1NC(=O)NCC(O)c1ccc(F)cc1F (centres undefined),4.1%
17,O=C1NCC(C(=O)Nc2ncc(Cc3cccc(F)c3)s2)N1 (centres undefined),-2.45%
18,CCN(Cc1c(F)cccc1F)Cn1nc(C)c2c(C)onc2c1=O,-1.52%
19,Cc1nccn1CCCC(=O)N1CCC(N(C)c2cccnn2)CC1,-13.4%
20,Cc1nn(C)c(C)c1C1CCCN1C(=O)c1nccnc1N (centres undefined),-3.08%
21,CC(C)c1n[nH]c(C2CN(C(=O)c3cccc4cn[nH]c34)CCO2)n1 (centres undefined),-5.31%
22,CC(C)N1CC(C(=O)NCCOc2ccc3c(c2)OCO3)CC1=O (centres undefined),-6.51%

row,Compound,cytotoxicity at 10 µM
1,CCC1c2ccsc2CCN1C(=O)NCCNc1ncccn1 (centres undefined),-13.6%
2,CN(CC1COc2ccccc2O1)C(=O)NCCCn1ccnc1 (centres undefined),-5.54%
3,Cc1cc(NC(=O)CCN(CC2CCOC2)C2CC2)no1 (centres undefined),-0.794%
4,c1cnnc(N2CCCC2CNc2nc3ccccc3o2)c1 (centres undefined),-2.96%
5,CS(=O)(=O)Cc1ccc(CNC(=O)c2cccnc2O)cc1,0.481%
6,CCn1cnnc1C1CCN(C(=O)C(OC)c2ccccc2)CC1 (centres undefined),5.25%
7,CSCC[C@H](N)c1nnc(SCc2cc(C)ccc2C)o1,0.0308%
8,O=C(c1ncccn1)N1CCC2(CC1)COC(COc1ccccn1)C2 (centres undefined),-1.96%
9,CN(C)C(=O)COCC1CN(Cc2ccoc2)Cc2ncn(C)c21 (centres undefined),5.99%
10,O=C(NCc1ccco1)[C@@H]1CC[C@@H]2[C@@H](CCN2CC2CC2)O1,-4.48%
11,CN(C)C(=O)COC1COC2(CCN(CC3CCOCC3)CC2)C1 (centres undefined),-113%
12,COc1ccc(CN2CCC3(CC2)NC(=O)CC3c2cnn(C)c2)cc1 (centres undefined),0.424%
13,CC(=O)N1[C@H](CN(C)C)C[C@@H]2CN(C(=O)c3occc3C)CC[C@@H]21,0.847%
14,COc1cc(CNC(C)Cn2cccn2)cc2c1OCO2 (centres undefined),1.58%
15,CCN1CCC2(C=C(C(=O)NC3CC3)c3ccccc32)CC1,6.2%
16,CN(C)CCOCc1cncc2c1CCN(C1CCOCC1)C2,4.62%
17,O=C1CO[C@@H]2CN(Cc3cccnc3)C[C@H]2N1Cc1ccncc1,-77.6%
18,Cc1cccc(CN2CCC3(CCCN(C(=O)c4ccsc4)C3)C2=O)n1 (centres undefined),-1.14%
19,CCCn1cc(Cl)c(C(=O)N2C[C@H]3CC(OC)C[C@H]3C2)n1 (some centres undefined),0.19%
20,Cc1noc(C)c1CN1C(=O)[C@@H]2CC[C@H]1CN(Cc1nccs1)C2,-0.626%
21,COc1cc(O)cc2c1C(=O)CC(c1ccc(O)cc1)O2 (centres undefined),-3.07%
